Assay results as given in ChEMBL document CHEMBL5325503, “Structure Guided Design, Synthesis, and Biological Evaluation of Oxetane-Containing Indole Analogues” (Bioorg Med Chem, 2023).
Activity calls are given as the source filed them. No cut-off for these calls is given here.

Legend:
Tubulin = Tubulin (Bos taurus, UniProt Q6B856+Q862L2+Q862F3); experiment: Inhibition of bovine brain tubulin polymerization preincubated for 15 mins followed by GTP addition and measured after 20 mins by turbidimetric analysis
Procedure, shortened: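 Mixtures (0.25 mL final) held 10 μM (1 mg/mL) bovine brain tubulin, 0.8 M monosodium glutamate pH 6.6, 4% DMSO and compound. Preincubated 15 min at 30 °C without GTP, chilled to 0 °C, then GTP added to 0.1 mM final. Warmed to 30 °C, turbidity followed at 350 nm for 20 min. IC50 = concentration halving polymerization extent at 20 min.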

MCF7 [1] = experiment: Cytotoxicity against human MCF7 cells assessed as inhibition of cell growth incubated for 96 hrs by SRB assay; conditions: MCF7, 96 h
PANC-1 [2] = experiment: Inhibition of cell migration in human PANC-1 cells at 0.5 uM incubated for 1 to 40 hrs by scratch wound healing assay; format: functional, cell-based; conditions: time 1-40 hrs
Procedure, shortened: (§1)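 About 1 × 10^5 cells seeded per well of a 6-well plate in DMEM with 10% heat-inactivated FBS and 30 μg/mL gentamicin at 37 °C, 5% CO2. Grown to 70–80% confluency, scratched with a 10 μL pipette tip, medium replaced. Two wells per condition at 0.5 or 1 μM, DMSO ≤0.2% final, with two control wells. Gap imaged by automated microscopy (4X) over 48 h.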

PANC-1 [3] = experiment: Inhibition of cell migration in human PANC-1 cells at 0.5 to 1 uM incubated for 48 hrs by scratch wound healing assay; format: functional, cell-based; conditions: dose 0.5-1 µM; procedure, shortened: as §1
PANC-1 [4] = experiment: Cytotoxicity against human PANC-1 cells assessed as inhibition of cell growth incubated for 48 hrs by SRB assay; format: functional, cell-based; conditions: PANC-1, 48 h
Procedure, shortened: (§2)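 Seeded at 12,000 cells/well in triplicate and grown 24 h at 37 °C, 5% CO2 in high-glucose DMEM with 10% FBS and 30 μg/mL gentamicin. Serial dilutions in medium from 10 mg/mL DMSO stocks, 48 h exposure. Fixed with TCA (6% final), SRB-stained, dye solubilized in 10 mM Tris, A530.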

PANC-1 [5] = experiment: Inhibition of cell migration in human PANC-1 cells at 1 uM incubated at 40 hrs by scratch wound healing assay; format: functional, cell-based; procedure, shortened: as §1
MDA-MB-231 = experiment: Cytotoxicity against human MDA-MB-231 cells assessed as inhibition of cell growth incubated for 48 hrs by SRB assay; format: functional, cell-based; conditions: MDA-MB-231, 48 h; procedure, shortened: as §2
MCF7 [6] = experiment: Cytotoxicity against human MCF7 cells assessed as inhibition of cell growth incubated for 48 hrs by SRB assay; format: functional, cell-based; conditions: MCF7, 48 h

| SMILES | IC50 (Tubulin) [nM] | IC50 (MCF7 [1]) [nM] | inhibition (PANC-1 [2]) | inhibition (PANC-1 [3]) | IC50 (PANC-1 [4]) [nM] | inhibition (PANC-1 [5]) | IC50 (MDA-MB-231) [nM] | IC50 (MCF7 [6]) [nM] |
| --- | --- | --- | --- | --- | --- | --- | --- | --- |
| COc1ccc2[nH]c(-c3ccccc3)c(C3(c4cc(OC)c(OC)c(OC)c4)COC3)c2c1 | > 20000 | 3200 | – | – | – | – | – | – |
| COc1cc(C2(c3c(-c4ccccc4)[nH]c4c(OC)cccc34)COC2)cc(OC)c1OC | > 20000 | 780 | Active | Active | 440 | Active | 3000 | – |
| COc1ccc2c(C3(c4cc(OC)c(OC)c(OC)c4)COC3)c(-c3ccc(OC)c(O)c3)[nH]c2c1 | > 20000 | – | – | – | – | – | – | 1600 |
| COc1cc(C2(c3c(-c4ccccc4)[nH]c4ccccc34)COC2)cc(OC)c1OC | > 20000 | > 5000 | – | – | – | – | – | – |
| COc1ccc(-c2[nH]c3cc(Cl)ccc3c2C2(c3cc(OC)c(OC)c(OC)c3)COC2)cc1 | > 20000 | – | – | – | – | – | – | 3700 |
| COc1cccc(-c2[nH]c3ccccc3c2C2(c3cc(OC)c(OC)c(OC)c3)COC2)c1 | > 20000 | 4800 | – | – | – | – | – | – |

Further lines, with some results ahead:

| IC50 (Tubulin) [nM] | SMILES | IC50 (MCF7 [1]) [nM] | inhibition (PANC-1 [2]) | inhibition (PANC-1 [3]) | IC50 (PANC-1 [4]) [nM] | inhibition (PANC-1 [5]) | IC50 (MDA-MB-231) [nM] | IC50 (MCF7 [6]) [nM] |
| --- | --- | --- | --- | --- | --- | --- | --- | --- |
| > 20000 | COc1ccc2[nH]c(-c3ccc(C)cc3)c(C3(c4cc(OC)c(OC)c(OC)c4)COC3)c2c1 | > 5000 | – | – | – | – | – | – |
| > 20000 | COc1cc(C2(c3c(-c4ccccc4)[nH]c4cc(Br)ccc34)COC2)cc(OC)c1OC | 470 | Active | Active | 430 | Active | 1900 | – |
| > 20000 | COc1cc(C2(c3c(-c4ccc(C)cc4)[nH]c4ccccc34)COC2)cc(OC)c1OC | > 5000 | – | – | – | – | – | – |
| > 20000 | COc1cc(C2(c3c(-c4ccccc4)[nH]c4ccc(Br)cc34)COC2)cc(OC)c1OC | 2200 | – | – | – | – | – | – |
| > 20000 | COc1cc(C2(c3c(-c4ccc(C)cc4)[nH]c4cc(Br)ccc34)COC2)cc(OC)c1OC | 1700 | – | – | – | – | – | – |
| > 20000 | COc1cc(C2(c3c(-c4ccccc4)[nH]c4cc(Cl)ccc34)COC2)cc(OC)c1OC | 840 | – | – | 1100 | – | 2200 | – |
| > 20000 | COc1ccc(-c2[nH]c3ccccc3c2C2(c3cc(OC)c(OC)c(OC)c3)COC2)cc1 | > 5000 | – | – | – | – | – | – |
| > 20000 | COc1cc(C2(c3c(-c4ccc(C)cc4)[nH]c4cc(Cl)ccc34)COC2)cc(OC)c1OC | 2700 | – | – | – | – | – | – |
